Measurements pooled from the literature.
Protocols differ between the studies behind these lines.
Cell line: CCRF-CEM
Read-out: cell growth or viability

O=C1C(=Cc2ccccc2)CN(C(=O)C=CC=CC(=O)N2CC(=Cc3ccccc3)C(=O)C(=Cc3ccccc3)C2)CC1=Cc1ccccc1
IC50 (72 h): 39.2 µM

Cc1ccc(C=C2SC(=O)N(CC(=O)Nc3ccc(F)cc3F)C2=O)cc1C
IC50 (MTT; 48 h): 31.9 µM

COc1ccc(C(=O)c2cc3c(-c4ccccc4)c(OC)ccc3o2)cc1
IC50 (72 h): 1.5 µM

O=C1C(=Cc2ccccc2)CN(C(=O)C(=O)N2CC(=Cc3ccccc3)C(=O)C(=Cc3ccccc3)C2)CC1=Cc1ccccc1
IC50 (72 h): 0.75 µM

Cc1ccc(C=C2SC(=O)N(CC(=O)Nc3ccc(Cl)cc3C(F)(F)F)C2=O)cc1
IC50 (MTT; 48 h): 31.8 µM

COc1ccccc1CCc1cc(C#N)c(N)s1
IC50 (48 h): 6.8 µM

O=C1C(=Cc2ccccc2)CN(C(=O)CCC(=O)N2CC(=Cc3ccccc3)C(=O)C(=Cc3ccccc3)C2)CC1=Cc1ccccc1
IC50 (72 h): 1.21 µM

CCc1ccc(CCOc2ccc(CC3SC(=O)NC3=O)cc2)nc1 (centres unmarked)
IC50 (MTT; 48 h): 17.9 µM

CC[C@]1(O)C[C@H]2CN(CCc3c([nH]c4ccccc34)[C@@](C(=O)OC)(c3cc4c(cc3OC)N(C=O)[C@H]3[C@@](O)(C(=O)OC)[C@H](OC(C)=O)[C@]5(CC)C=CCN6CC[C@]43[C@@H]65)C2)C1
IC50 (fluorescence; 72 h): 0.0104 µM

O=C(CN1C(=O)SC(=Cc2ccc(F)cc2)C1=O)Nc1cccc(C(F)(F)F)c1
IC50 (MTT; 48 h): 30.1 µM

CCOC(=O)c1cc(CCc2cc(OC)ccc2OC)sc1N
IC50 (48 h): 0.4 µM

O=C(CN1C(=O)SC(=Cc2ccccc2)C1=O)Nc1ccc(F)cc1F
IC50 (MTT; 48 h): 32.3 µM

COc1ccc(/C=C\c2cc(OC)c(OC)c(OC)c2)cc1O
IC50 (72 h): 0.0018 µM

COc1ccc(OC)c(-c2cc(C#N)c(N)s2)c1
IC50 (48 h): 12 µM

COc1ccc2oc(C(=O)c3ccccc3)cc2c1-c1ccccc1
IC50 (72 h): > 50 µM

CC[C@]1(O)C[C@@H]2CN(CCc3c([nH]c4ccccc34)[C@@](C(=O)OC)(c3cc4c(cc3OC)N(C)[C@H]3[C@@](O)(C(=O)OC)[C@H](OC(C)=O)[C@]5(CC)C=CCN6CC[C@]43[C@@H]65)C2)C1
IC50 (MTT; 72 h): 0.002 µM

O=C1NC(=NCc2cccs2)S/C1=C\c1ccc2ncccc2c1
IC50: 2.5 µM

N#Cc1cc(CCc2ccccc2)sc1N
IC50 (48 h): 32 µM

COc1ccc(C(=O)c2cc3c(-c4ccccc4)c(O)ccc3o2)cc1
IC50 (72 h): 0.88 µM

COC(=O)c1c(N)sc(CCc2cc(OC)ccc2OC)c1C
IC50 (48 h): 30 µM

COc1cccc(C(=O)c2cc3c(-c4ccccc4)c(O)ccc3o2)c1
IC50 (72 h): 35 µM

COC(=O)c1cc(CCc2cc(OC)ccc2OC)sc1N
IC50 (48 h): 1.4 µM

O=C1C(=Cc2ccccc2)CN(C(=O)C=CC(=O)N2CC(=Cc3ccccc3)C(=O)C(=Cc3ccccc3)C2)CC1=Cc1ccccc1
IC50 (72 h): 7.75 µM
